Experiment [1] deals with T1, ATPase family AAA domain-containing protein 2 (Homo sapiens) (UniProt Q6PL18).
T1 sequence (whole entry): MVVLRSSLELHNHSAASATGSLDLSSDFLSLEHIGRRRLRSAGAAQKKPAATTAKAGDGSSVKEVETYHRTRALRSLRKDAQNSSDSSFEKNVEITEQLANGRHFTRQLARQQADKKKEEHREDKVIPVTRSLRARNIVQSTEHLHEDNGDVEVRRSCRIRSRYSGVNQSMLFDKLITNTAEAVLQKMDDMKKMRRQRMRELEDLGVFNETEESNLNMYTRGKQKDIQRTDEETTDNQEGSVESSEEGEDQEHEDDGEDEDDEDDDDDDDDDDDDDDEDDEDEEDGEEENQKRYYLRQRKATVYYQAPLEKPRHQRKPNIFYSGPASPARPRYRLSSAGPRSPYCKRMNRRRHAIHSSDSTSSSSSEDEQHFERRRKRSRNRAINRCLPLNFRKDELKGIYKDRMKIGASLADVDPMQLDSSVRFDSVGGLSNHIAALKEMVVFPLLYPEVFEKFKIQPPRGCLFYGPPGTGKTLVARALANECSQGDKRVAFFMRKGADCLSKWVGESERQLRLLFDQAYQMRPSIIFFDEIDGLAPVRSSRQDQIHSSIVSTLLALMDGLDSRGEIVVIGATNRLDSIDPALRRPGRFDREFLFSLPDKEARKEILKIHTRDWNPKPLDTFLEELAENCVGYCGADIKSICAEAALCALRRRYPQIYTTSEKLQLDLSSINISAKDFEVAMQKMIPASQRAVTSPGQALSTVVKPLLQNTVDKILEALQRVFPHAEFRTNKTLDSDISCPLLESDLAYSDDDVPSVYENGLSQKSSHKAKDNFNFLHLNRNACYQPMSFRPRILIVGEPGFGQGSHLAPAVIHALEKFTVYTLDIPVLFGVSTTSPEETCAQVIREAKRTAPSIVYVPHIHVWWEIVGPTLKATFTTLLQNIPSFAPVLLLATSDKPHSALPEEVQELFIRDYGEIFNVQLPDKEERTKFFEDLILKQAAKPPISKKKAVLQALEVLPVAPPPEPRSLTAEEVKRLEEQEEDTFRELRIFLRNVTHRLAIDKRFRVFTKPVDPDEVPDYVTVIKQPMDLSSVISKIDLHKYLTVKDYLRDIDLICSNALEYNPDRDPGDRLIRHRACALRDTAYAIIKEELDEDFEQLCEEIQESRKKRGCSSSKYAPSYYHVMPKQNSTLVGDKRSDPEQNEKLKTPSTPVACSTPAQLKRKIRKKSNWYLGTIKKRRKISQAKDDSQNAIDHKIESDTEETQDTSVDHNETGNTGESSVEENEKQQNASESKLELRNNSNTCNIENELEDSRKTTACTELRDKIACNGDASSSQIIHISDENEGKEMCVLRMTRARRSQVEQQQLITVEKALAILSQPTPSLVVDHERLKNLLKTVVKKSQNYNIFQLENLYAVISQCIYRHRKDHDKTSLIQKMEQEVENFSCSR
The experiment in a line: Binding affinity to 15N-labelled ATAD2 (981 to 1108 residues) (unknown origin) at 100 uM by 1H-15N HSQC NMR analysis. An outline of the steps: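 15N–1H HSQC spectra of labelled ATAD2 bromodomain recorded with and without compound at 100 μM. Binding is judged from spectral changes.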

In experiment [2] the target is T1, ATPase family AAA domain-containing protein 2 (Homo sapiens). Put plainly: Displacement of SGRG-K(Ac)-GG-K(Ac)-GLG-K(Ac)-GGAKRHRKV-biotin) from His6/FLAG-tagged TEV fused ATAD2 bromodomain (981 to 1121 residues) (unknown origin) expressed in Escherichia coli BL21(DE3) cells at 10 uM after 30 mins by TR-FRET assay relative to control. A general note: In TR-FRET formats the signal depends on donor and acceptor labels being close together.

Experiment [3] concerns the target T2, ATPase family AAA domain-containing protein 2 (Homo sapiens, UniProt Q6PL18).
T2 sequence (Q6PL18 whole entry): T1 sequence (whole entry)
The experiment in a line: Displacement of SGRG-K(Ac)-GG-K(Ac)-GLG-K(Ac)-GGAKRHRKV-biotin) from His6/FLAG-tagged TEV fused ATAD2 bromodomain (981 to 1121 residues) (unknown origin) expressed in Escherichia coli BL21(DE3) cells after 30 mins by TR-FRET assay.

Experiment [4] concerns the target Bromodomain-containing protein 4 (Homo sapiens, UniProt O60885, Y390A). The experiment in a line: Displacement of Alexa Fluor 647 labelled ligand from His6-tagged BRD4 BD1 (1 to 477 residues)/BD2 Y390A mutant (unknown origin) after 30 mins by TR-FRET assay. An outline of the steps: (§1)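 BET selectivity by TR-FRET fluoroligand displacement. Uses tandem BET bromodomain constructs carrying a mutation in the non-assayed bromodomain.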

For experiment [5], the target named is Bromodomain-containing protein 4 (Homo sapiens, UniProt O60885, Y97A). The experiment in a line: Displacement of Alexa Fluor 647 labelled ligand from His6-tagged BRD4 BD2 (1 to 477 residues)/BD1 Y97A mutant (unknown origin) after 30 mins by TR-FRET assay. An outline of the steps: as §1
The target in experiment [6] is T1, ATPase family AAA domain-containing protein 2 (Homo sapiens). Put plainly: Binding affinity to His6/FLAG-tagged TEV fused ATAD2 bromodomain (950 to 1148 residues) (unknown origin) expressed in Escherichia coli BL21(DE3) cells by surface plasmon resonance. An outline of the steps: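 SPR screen of concentration–response up to 100 μM. Wild-type ATAD2 and a Y1021A/N1064A mutant lacking the acetyl-lysine binding motif were run in parallel. Hits were classed as binding, nonbinding or linear binding (nonsaturating response, calculated Kd above the top concentration).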
(SPR reads the build-up and loss of mass on a sensor chip optically.)

Experiment [7] has the same target. Put plainly: Displacement of SGRG-K(Ac)-GG-K(Ac)-GLG-K(Ac)-GGAKRHRKV-biotin) from His6/FLAG-tagged TEV fused ATAD2 bromodomain (981 to 1121 residues) (unknown origin) expressed in Escherichia coli BL21(DE3) cells at 100 to 300 uM after 30 mins by TR-FRET assay relative to control.
Experiment [8] concerns the target T2, ATPase family AAA domain-containing protein 2. Put plainly: Displacement of biotinylated H4 peptide from His6/FLAG-tagged TEV fused ATAD2 bromodomain (950 to 1148 residues) (unknown origin) expressed in Escherichia coli BL21(DE3) cells after 30 mins by TR-FRET assay. An outline of the steps: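 TR-FRET acetylated-peptide displacement assay using 6H-Flag-tev ATAD2(950–1148). Used for the HTS: single-concentration primary screen with digital plate-pattern correction, then replated duplicate retest and dose–response. A curve-fit cutoff of IC50 > 30 μM applies.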

Experiment [9] concerns the target T1, ATPase family AAA domain-containing protein 2 (Homo sapiens). Put plainly: Displacement of SGRG-K(Ac)-GG-K(Ac)-GLG-K(Ac)-GGAKRHRKV-biotin) from His6/FLAG-tagged TEV fused ATAD2 bromodomain (981 to 1121 residues) (unknown origin) expressed in Escherichia coli BL21(DE3) cells up to 10 uM after 30 mins by TR-FRET assay.
In experiment [10] the target is T2, ATPase family AAA domain-containing protein 2. Put plainly: Displacement of Alexa Fluor 488 labelled ligand from ATAD2 bromodomain (981 to 1121 residues) (unknown origin) expressed in Escherichia coli BL21(DE3) cells after 30 mins by TR-FRET assay.
The target is the same in experiment [11]. Put plainly: Binding affinity to human partial length ATAD2A (Q981 to R1108 residues) expressed in Escherichia coli BL21(DE3) cells after 1 hr by competitive binding assay.

Here are results for seven molecules from ChEMBL document CHEMBL4311956, “A Qualified Success: Discovery of a New Series of ATAD2 Bromodomain Inhibitors with a Novel Binding Mode Using High-Throughput Screening and Hit Qualification” (J Med Chem, 2019).

For orientation: inhibition means the relative decrease from the control value, in per cent. Read a high inhibition as a strong effect. The term IC50 denotes the concentration that gives 50% inhibition. A higher IC50 goes with lower potency. In general, Kd refers to the constant that tells how readily two partners part at equilibrium.

Calls of active or inactive are those of the source.

In the case of `O=C(CN1C(=O)NC(CCc2ccccc2)C1=O)Nc1ccc(Cl)c(S(=O)(=O)N2CCCCC2)c1` (configuration not stated), the outcome in experiment [1] and in experiment [6] was Active. Besides, in experiment [2], the inhibition amounted to 48%. Moreover, the IC50 in [3] is 3.16 µM; in experiment [4], > 50.1 µM; in experiment [5], > 50.1 µM.
As to `CCC(=O)Nc1ccc(Cl)c(S(=O)(=O)N2CCCCC2)c1`, in experiment [3], the IC50 was 79.4 µM. This molecule displayed an Activity in [7] of 45 to 55%.
With `Cc1ccc(NC(=O)CN2C(=O)NC(Cc3ccccc3)C2=O)cc1S(=O)(=O)N1CCCCC1` (configuration not stated), the outcome in [1] and in experiment [6] was Active. The inhibition in experiment [2] came out at 18%. The IC50 in experiment [3] is > 100 µM; in experiment [4], > 50.1 µM; in experiment [5], > 50.1 µM.
`CN1CCN(c2nc(C(=O)c3ccccc3)c3cnn(C)c3n2)CC1` displayed an IC50 in experiment [8] of 0.03 µM. In addition, the result in experiment [9] and in experiment [1] was inactive.
For the molecule `CC1CCCN(S(=O)(=O)c2cc(NC(=O)CN3C(=O)CNC3=O)ccc2Br)C1` (configuration not stated), the results for the IC50 in experiment [4], in [5] and in [10] were > 50.1 µM, 31.6 µM and 0.631 µM, respectively.
For `O=C(CNC(=O)C1CCCCC1)Nc1ccc(Cl)c(S(=O)(=O)N2CCCCC2)c1`, the outcome in experiment [1] and in experiment [6] was Active. The inhibition in [2] amounted to 29%. Further, the IC50 in experiment [3] is > 100 µM; in experiment [4], > 50.1 µM; in [5], > 50.1 µM.
In [11], `CCOC(=O)Nc1cc(-c2ccc(C)c(NS(C)(=O)=O)c2)nn2c(C)nnc12` registered a Kd of 44 µM.
